Legend:
EGFR = EGFR (Homo sapiens, UniProt P00533); experiment: In vitro EGFR kinase activity assay; type: biochemical
[1] = tested on: human liver carcinoma (HepG-2); experiment: MTT anti-proliferative assay on HepG-2; type: cell-based; details: HepG2, 48 h, read-out: IC50 (μM) ± SD HepG-2, MTT, 48 h, HepG-2
Outline: (§1)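 Cells grown at 37 °C in humidified 5% CO2 and seeded at 5 × 10^4 per well. Exposed 48 h at 37 °C to a concentration series of test compound, or doxorubicin as positive control, in serum-free medium with DMSO. MTT solution (2.5 mg ml−1) added for 4 h, formazan dissolved in DMSO, absorbance read at 590 nm. Viability taken as percent of untreated control; technical triplicate, three biological replicates, mean ± SD; IC50 by probit analysis.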

PI3Kβ (p110β/p85α) = PI3Kβ (p110β/p85α) (Homo sapiens, UniProt P42338); experiment: In vitro PI3K activity assay; type: biochemical
[2] = tested on: HCT-116 (human colorectal carcinoma); experiment: MTT anti-proliferative assay on HCT-116; type: cell-based; details: HCT-116, 48 h, read-out: IC50 (μM) ± SD HCT-116
Outline: as §1

mTOR = mTOR (Homo sapiens, UniProt P42345); experiment: In vitro m-TOR activity assay; type: biochemical
[3] = tested on: MCF-7 (human breast adenocarcinoma); experiment: MTT anti-proliferative assay on MCF-7; type: cell-based; details: MCF7, 48 h, read-out: IC50 (μM) ± SD MCF-7, MTT, 48 h, MCF-7
Outline: as §1

MCF-7 cells [4] = experiment: Apoptosis assay; type: cell-based, human
MCF-7 cells [5] = experiment: Cell cycle analysis; type: cell-based, human
Outline: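 MCF-7 cells seeded at 8 × 10^4, held overnight at 37 °C with 5% CO2, then treated 48 h with test compound. Pelleted at 300 g for 5 min and fixed in 70% ethanol on ice for 15 min. Flow cytometry run within 1 h of staining.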

EGFR, sequence (P00533 25-1210): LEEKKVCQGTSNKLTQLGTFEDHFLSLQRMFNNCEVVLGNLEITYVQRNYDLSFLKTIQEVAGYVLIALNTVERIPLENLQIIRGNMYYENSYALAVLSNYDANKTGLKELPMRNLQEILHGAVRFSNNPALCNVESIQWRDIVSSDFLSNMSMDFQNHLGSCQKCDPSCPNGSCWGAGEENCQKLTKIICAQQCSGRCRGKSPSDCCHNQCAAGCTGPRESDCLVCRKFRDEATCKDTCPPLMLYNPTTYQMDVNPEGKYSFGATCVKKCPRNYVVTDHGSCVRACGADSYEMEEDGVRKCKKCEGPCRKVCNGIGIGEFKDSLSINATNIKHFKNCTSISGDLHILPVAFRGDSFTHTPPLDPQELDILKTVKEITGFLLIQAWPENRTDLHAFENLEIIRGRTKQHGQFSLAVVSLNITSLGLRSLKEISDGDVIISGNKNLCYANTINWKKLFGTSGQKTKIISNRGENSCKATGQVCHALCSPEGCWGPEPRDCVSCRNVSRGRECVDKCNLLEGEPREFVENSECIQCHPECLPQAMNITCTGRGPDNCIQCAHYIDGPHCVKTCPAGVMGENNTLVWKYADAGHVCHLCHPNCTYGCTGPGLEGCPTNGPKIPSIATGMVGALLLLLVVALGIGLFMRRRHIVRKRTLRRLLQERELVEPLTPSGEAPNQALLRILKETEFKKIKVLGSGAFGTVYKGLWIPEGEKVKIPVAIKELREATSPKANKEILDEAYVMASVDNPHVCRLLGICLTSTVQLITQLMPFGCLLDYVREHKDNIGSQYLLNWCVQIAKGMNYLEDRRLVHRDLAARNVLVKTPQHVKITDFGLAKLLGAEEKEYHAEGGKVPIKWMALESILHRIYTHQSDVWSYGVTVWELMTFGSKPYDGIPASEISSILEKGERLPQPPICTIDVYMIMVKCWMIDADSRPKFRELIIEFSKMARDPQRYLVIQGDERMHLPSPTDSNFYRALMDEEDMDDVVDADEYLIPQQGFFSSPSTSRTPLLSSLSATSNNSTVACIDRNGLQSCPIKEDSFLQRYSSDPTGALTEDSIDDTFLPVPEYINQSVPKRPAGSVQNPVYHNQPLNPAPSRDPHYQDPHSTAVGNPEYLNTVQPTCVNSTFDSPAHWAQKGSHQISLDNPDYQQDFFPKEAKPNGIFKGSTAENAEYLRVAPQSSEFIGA
PI3Kβ (p110β/p85α), sequence (P42338 whole entry): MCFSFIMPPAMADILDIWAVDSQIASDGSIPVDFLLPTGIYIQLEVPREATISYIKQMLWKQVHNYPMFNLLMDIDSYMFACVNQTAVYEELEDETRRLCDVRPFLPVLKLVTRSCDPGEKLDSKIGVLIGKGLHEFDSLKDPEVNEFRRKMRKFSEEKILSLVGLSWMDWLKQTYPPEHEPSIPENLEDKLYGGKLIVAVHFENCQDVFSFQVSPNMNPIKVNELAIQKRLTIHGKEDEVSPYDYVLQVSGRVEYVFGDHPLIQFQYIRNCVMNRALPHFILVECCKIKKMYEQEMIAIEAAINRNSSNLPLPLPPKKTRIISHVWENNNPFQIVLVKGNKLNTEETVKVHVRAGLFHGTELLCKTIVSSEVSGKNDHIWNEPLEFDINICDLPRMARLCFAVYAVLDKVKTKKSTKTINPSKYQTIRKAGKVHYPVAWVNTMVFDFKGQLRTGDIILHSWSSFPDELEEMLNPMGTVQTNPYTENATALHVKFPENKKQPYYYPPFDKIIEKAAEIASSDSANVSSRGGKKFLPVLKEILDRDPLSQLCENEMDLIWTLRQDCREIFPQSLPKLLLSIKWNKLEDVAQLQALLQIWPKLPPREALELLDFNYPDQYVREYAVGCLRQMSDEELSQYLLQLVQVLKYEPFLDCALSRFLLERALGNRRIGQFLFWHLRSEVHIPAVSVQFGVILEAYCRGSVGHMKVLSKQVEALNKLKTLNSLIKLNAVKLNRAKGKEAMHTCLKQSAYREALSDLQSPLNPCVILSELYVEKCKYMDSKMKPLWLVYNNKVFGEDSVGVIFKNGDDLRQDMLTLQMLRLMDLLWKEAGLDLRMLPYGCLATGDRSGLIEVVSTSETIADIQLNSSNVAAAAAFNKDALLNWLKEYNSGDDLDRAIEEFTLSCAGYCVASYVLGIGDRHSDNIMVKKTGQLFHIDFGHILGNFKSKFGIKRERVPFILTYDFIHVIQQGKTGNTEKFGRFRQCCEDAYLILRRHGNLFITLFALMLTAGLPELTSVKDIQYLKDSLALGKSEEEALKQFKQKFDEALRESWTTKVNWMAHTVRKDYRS
PI3Kβ (p110β/p85α), sequence (P27986 whole entry partner): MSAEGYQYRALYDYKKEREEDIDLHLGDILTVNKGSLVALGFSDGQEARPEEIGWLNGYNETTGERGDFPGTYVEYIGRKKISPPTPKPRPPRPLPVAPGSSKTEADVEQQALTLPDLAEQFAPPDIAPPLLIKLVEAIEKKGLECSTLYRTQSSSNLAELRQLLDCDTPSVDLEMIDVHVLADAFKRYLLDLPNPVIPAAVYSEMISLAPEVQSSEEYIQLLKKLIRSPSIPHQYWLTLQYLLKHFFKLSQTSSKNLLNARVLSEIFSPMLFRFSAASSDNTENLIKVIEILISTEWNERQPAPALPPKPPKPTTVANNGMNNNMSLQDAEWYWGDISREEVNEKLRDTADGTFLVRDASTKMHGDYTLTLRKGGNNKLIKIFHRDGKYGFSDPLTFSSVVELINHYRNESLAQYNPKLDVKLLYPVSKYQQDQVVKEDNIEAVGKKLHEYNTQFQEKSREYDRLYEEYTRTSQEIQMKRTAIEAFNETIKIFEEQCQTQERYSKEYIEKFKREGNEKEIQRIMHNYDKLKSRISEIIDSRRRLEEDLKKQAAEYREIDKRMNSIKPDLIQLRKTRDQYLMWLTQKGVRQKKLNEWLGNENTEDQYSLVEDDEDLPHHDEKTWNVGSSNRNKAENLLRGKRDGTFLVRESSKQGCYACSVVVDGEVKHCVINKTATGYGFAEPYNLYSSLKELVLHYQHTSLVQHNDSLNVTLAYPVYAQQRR

| Compound | IC50 (EGFR) [µM] | IC50 [1] [µM] | IC50 (PI3Kβ (p110β/p85α)) [µM] | IC50 [2] [µM] | IC50 (mTOR) [µM] | IC50 [3] [µM] | effect on apoptosis (MCF-7 cells [4]) | effect on cell cycle progression (MCF-7 cells [5]) |
| --- | --- | --- | --- | --- | --- | --- | --- | --- |
| CNC(=S)NN=C(C)c1c(O)c2ccccc2oc1=O [Compound 2b, 4-Methyl-1-(1-(4-hydroxy-2-oxo-2H-chromen-3-yl)ethylidene)thiosemicarbazide] | 2.28 ± 0.14 | 48.1 ± 3.9 | 1.33 ± 0.074 | 7.2 ± 0.6 | 2.96 ± 0.18 | 13.6 ± 1.5 |  |  |
| CC(=NN=c1[nH]c(C)cs1)c1c(O)c2ccccc2oc1=O [Compound 3a, 3-{1-[(4-Methyl-3H-thiazol-2-ylidene)-hydrazono]-ethyl}-4-hydroxy-2H-chromen-2-one] |  | 42.5 ± 4.1 |  | 32.6 ± 3.1 |  | 34.5 ± 3.6 |  |  |
| CC(=NN=c1scc(C)n1C)c1c(O)c2ccccc2oc1=O [Compound 3b, 3-{1-[(3,4-Dimethyl-3H-thiazol-2-ylidene)-hydrazono]-ethyl}-4-hydroxy-2H-chromen-2-one] |  | 46.1 ± 3.7 |  | 27.2 ± 2.9 |  | 34.9 ± 3.1 |  |  |
| CCn1c(C)csc1=NN=C(C)c1c(O)c2ccccc2oc1=O [Compound 3c, 3-{1-[(3-Ethyl-4-methyl-3H-thiazol-2-ylidene)-hydrazono]-ethyl}-4-hydroxy-2H-chromen-2-one] |  | 68.2 ± 5.6 |  | 36.3 ± 3.5 |  | 36.5 ± 4.2 |  |  |
| CC(=O)c1sc(=NN=C(C)c2c(O)c3ccccc3oc2=O)[nH]c1C [Compound 4a, 3-{1-[(5-Acetyl-4-methyl-3H-thiazol-2-ylidene)-hydrazono]-ethyl}-4-hydroxy-2H-chromen-2-one] |  | 48.8 ± 3.1 |  | 31.4 ± 3.1 |  | 25.6 ± 3.1 |  |  |
| CC(=O)c1sc(=NN=C(C)c2c(O)c3ccccc3oc2=O)n(C)c1C [Compound 4b, 3-{1-[(5-Acetyl-3,4-dimethyl-3H-thiazol-2-ylidene)-hydrazono]-ethyl}-4-hydroxy-2H-chromen-2-one] |  | 57.1 ± 4.3 |  | 24.3 ± 2.7 |  | 32.7 ± 3.5 |  |  |
| CCn1c(C)c(C(C)=O)sc1=NN=C(C)c1c(O)c2ccccc2oc1=O [Compound 4c, 3-{1-[(5-Acetyl-3-ethyl-4-methyl-3H-thiazol-2-ylidene)-hydrazono]-ethyl}-4-hydroxy-2H-chromen-2-one] |  | 62.5 ± 3.9 |  | 38.9 ± 3.2 |  | 33.7 ± 3.2 |  |  |
| CC(=NN=c1scc(-c2ccccc2)n1C)c1c(O)c2ccccc2oc1=O [Compound 5b, 3-{1-[(3-Methyl-4-phenyl-3H-thiazol-2-ylidene)-hydrazono]-ethyl}-4-hydroxy-2H-chromen-2-one] |  | 66.4 ± 5.6 |  | 42.4 ± 4.1 |  | 34.6 ± 2.9 |  |  |
| CCOC(=O)c1sc(=NN=C(C)c2c(O)c3ccccc3oc2=O)[nH]c1C [Compound 6a, 4-Methyl-2-{[1-(4-hydroxy-2-oxo-2H-chromen-3-yl)-ethylidene]-hydrazono}-2,3-dihydro-thiazole-5-carboxylic acid ethyl ester] | 0.184 ± 0.01 | 57.2 ± 4.3 | 0.131 ± 0.007 | 20.4 ± 1.9 | 0.719 ± 0.04 | 6.4 ± 0.5 | increase in the early and late cellular apoptosis | cell growth arrest at S phase |
| CCOC(=O)c1sc(=NN=C(C)c2c(O)c3ccccc3oc2=O)n(C)c1C [Compound 6b, 3,4-Dimethyl-2-{[1-(4-hydroxy-2-oxo-2H-chromen-3-yl)-ethylidene]-hydrazono}-2,3-dihydro-thiazole-5-carboxylic acid ethyl ester] | 0.563 ± 0.03 | 41.4 ± 2.9 | 0.361 ± 0.02 | 5.9 ± 0.7 | 1.45 ± 0.08 | 11.2 ± 1.1 |  |  |
| CCOC(=O)c1sc(=NN=C(C)c2c(O)c3ccccc3oc2=O)n(CC)c1C [Compound 6c, 3-Ethyl-4-methyl-2-{[1-(4-hydroxy-2-oxo-2H-chromen-3-yl)-ethylidene]-hydrazono}-2,3-dihydro-thiazole-5-carboxylic acid ethyl ester] |  | 45.1 ± 4.1 |  | 24.7 ± 1.6 |  | 20.7 ± 2.1 |  |  |
| CC(=NN=C1SCC(=O)N1C)c1c(O)c2ccccc2oc1=O [Compound 7b, 3-Methyl-2-{[1-(4-hydroxy-2-oxo-2H-chromen-3-yl)-ethylidene]-hydrazono}-thiazolidin-4-one] |  | 65.7 ± 5.1 |  | 41.2 ± 3.9 |  | 32.8 ± 3.5 |  |  |
| COc1cccc2c1C(=O)c1c(O)c3c(c(O)c1C2=O)C[C@@](O)(C(=O)CO)C[C@@H]3O[C@H]1C[C@H](N)[C@H](O)[C@H](C)O1 [Doxorubicin, reference compound] |  | 63.2 ± 5.8 |  | 21.8 ± 2.9 |  | 16.7 ± 1.5 |  |  |

Continued, in another order:

| IC50 (EGFR) [µM] | IC50 [1] [µM] | IC50 (PI3Kβ (p110β/p85α)) [µM] | IC50 [2] [µM] | IC50 (mTOR) [µM] | IC50 [3] [µM] | Compound | effect on apoptosis (MCF-7 cells [4]) | effect on cell cycle progression (MCF-7 cells [5]) |
| --- | --- | --- | --- | --- | --- | --- | --- | --- |
|  | 42.4 ± 3.5 |  | 38.3 ± 4.2 |  | 27.4 ± 1.9 | CC(=NN=C1NC(=O)C(C)S1)c1c(O)c2ccccc2oc1=O (centres unmarked) [Compound 8a, 5-Methyl-2-{[1-(4-hydroxy-2-oxo-2H-chromen-3-yl)-ethylidene]-hydrazono}-thiazolidin-4-one] |  |  |
|  | 67.2 ± 4.9 |  | 44.8 ± 4.5 |  | 26.1 ± 3.5 | CC(=NN=C1SC(C)C(=O)N1C)c1c(O)c2ccccc2oc1=O (centres unmarked) [Compound 8b, 3,5-Dimethyl-2-{[1-(4-hydroxy-2-oxo-2H-chromen-3-yl)-ethylidene]-hydrazono}-thiazolidin-4-one] |  |  |
|  | 80.2 ± 5.9 |  | 44.9 ± 4.3 |  | 7.4 ± 0.9 | CCN1C(=O)C(C)SC1=NN=C(C)c1c(O)c2ccccc2oc1=O (centres unmarked) [Compound 8c, 3-Ethyl-5-methyl-2-{[1-(4-hydroxy-2-oxo-2H-chromen-3-yl)-ethylidene]-hydrazono}-thiazolidin-4-one] |  |  |
|  | 71.2 ± 5.1 |  | 33.9 ± 2.8 |  | 33.4 ± 2.8 | CC(=NN=c1[nH]c(C)c(N=Nc2ccccc2)s1)c1c(O)c2ccccc2oc1=O [Compound 9a, 3-{1-[(4-Methyl-5-phenylazo-3H-thiazol-2-ylidene)-hydrazono]-ethyl}-4-hydroxy-2H-chromen-2-one] |  |  |
|  | 64.1 ± 5.5 |  | 37.9 ± 2.5 |  | 32.3 ± 3.5 | CC(=NN=c1sc(N=Nc2ccccc2)c(C)n1C)c1c(O)c2ccccc2oc1=O [Compound 9b, 3-{1-[(3,4-Dimethyl-5-phenylazo-3H-thiazol-2-ylidene)-hydrazono]-ethyl}-4-hydroxy-2H-chromen-2-one] |  |  |
|  | 60.9 ± 4.8 |  | 47.2 ± 4.5 |  | 32.8 ± 2.8 | CCn1c(C)c(N=Nc2ccccc2)sc1=NN=C(C)c1c(O)c2ccccc2oc1=O [Compound 9c, 3-{1-[(3-Ethyl-4-methyl-5-phenylazo-3H-thiazol-2-ylidene)-hydrazono]-ethyl}-4-hydroxy-2H-chromen-2-one] |  |  |
|  | 57.2 ± 4.6 |  | 45.6 ± 4.2 |  | 26.3 ± 2.5 | CC(=NN=c1[nH]c(C)c(N=Nc2ccc(C)cc2)s1)c1c(O)c2ccccc2oc1=O [Compound 9d, 3-{1-[(4-Methyl-5-(4-tolyl)azo-3H-thiazol-2-ylidene)-hydrazono]-ethyl}-4-hydroxy-2H-chromen-2-one] |  |  |
|  | 74.4 ± 5.9 |  | 55.2 ± 5.1 |  | 23.3 ± 1.9 | CC(=NN=c1sc(N=Nc2ccc(C)cc2)c(C)n1C)c1c(O)c2ccccc2oc1=O [Compound 9e, 3-{1-[(3,4-Dimethyl-5-(4-tolyl)azo-3H-thiazol-2-ylidene)-hydrazono]-ethyl}-4-hydroxy-2H-chromen-2-one] |  |  |
|  | 82.1 ± 6.1 |  | 40.1 ± 4.7 |  | 17.8 ± 1.1 | CCn1c(C)c(N=Nc2ccc(C)cc2)sc1=NN=C(C)c1c(O)c2ccccc2oc1=O [Compound 9f, 3-{1-[(3-Ethyl-4-methyl-5-(4-tolyl)azo-3H-thiazol-2-ylidene)-hydrazono]-ethyl}-4-hydroxy-2H-chromen-2-one] |  |  |

From publication PMC10548181 (RSC Advances, 2023)
